Key:
[1] = test system: MV4-11; assay: Induction of apoptosis in human MV4-11 cells assessed as late apoptotic cells at 2 uM incubated for 15 mins by Annexin-V/FITC staining based FACS analysis (reference value: 4.36%); type: functional; details: 0.25 h
Method in brief: (§1)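 MV4-11 cells were dosed, then washed twice in cold PBS and resuspended in binding buffer at 1×10^6 cells/mL. Cells were stained with FITC-annexin V and propidium iodide for 15 min in the dark, diluted with binding buffer and analysed by flow cytometry within 1 h. Quadrants: LL viable, LR early apoptotic, UR late apoptotic. Duplicate experiments averaged; DMSO control.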

[2] = test system: MV4-11; assay: Induction of apoptosis in human MV4-11 cells assessed as viable cells at 1 uM incubated for 15 mins by Annexin-V/FITC staining based FACS analysis (reference value: 84.58%); type: functional; details: MV4-11, 0.25 h, read-out: Activity; method in brief: as §1
[3] = target: T1, Protein deacetylase HDAC6 (Homo sapiens, UniProt Q9UBN7); assay: Inhibition of full length human HDAC6 preincubated for 3 hrs
T1 sequence (Q9UBN7 whole entry): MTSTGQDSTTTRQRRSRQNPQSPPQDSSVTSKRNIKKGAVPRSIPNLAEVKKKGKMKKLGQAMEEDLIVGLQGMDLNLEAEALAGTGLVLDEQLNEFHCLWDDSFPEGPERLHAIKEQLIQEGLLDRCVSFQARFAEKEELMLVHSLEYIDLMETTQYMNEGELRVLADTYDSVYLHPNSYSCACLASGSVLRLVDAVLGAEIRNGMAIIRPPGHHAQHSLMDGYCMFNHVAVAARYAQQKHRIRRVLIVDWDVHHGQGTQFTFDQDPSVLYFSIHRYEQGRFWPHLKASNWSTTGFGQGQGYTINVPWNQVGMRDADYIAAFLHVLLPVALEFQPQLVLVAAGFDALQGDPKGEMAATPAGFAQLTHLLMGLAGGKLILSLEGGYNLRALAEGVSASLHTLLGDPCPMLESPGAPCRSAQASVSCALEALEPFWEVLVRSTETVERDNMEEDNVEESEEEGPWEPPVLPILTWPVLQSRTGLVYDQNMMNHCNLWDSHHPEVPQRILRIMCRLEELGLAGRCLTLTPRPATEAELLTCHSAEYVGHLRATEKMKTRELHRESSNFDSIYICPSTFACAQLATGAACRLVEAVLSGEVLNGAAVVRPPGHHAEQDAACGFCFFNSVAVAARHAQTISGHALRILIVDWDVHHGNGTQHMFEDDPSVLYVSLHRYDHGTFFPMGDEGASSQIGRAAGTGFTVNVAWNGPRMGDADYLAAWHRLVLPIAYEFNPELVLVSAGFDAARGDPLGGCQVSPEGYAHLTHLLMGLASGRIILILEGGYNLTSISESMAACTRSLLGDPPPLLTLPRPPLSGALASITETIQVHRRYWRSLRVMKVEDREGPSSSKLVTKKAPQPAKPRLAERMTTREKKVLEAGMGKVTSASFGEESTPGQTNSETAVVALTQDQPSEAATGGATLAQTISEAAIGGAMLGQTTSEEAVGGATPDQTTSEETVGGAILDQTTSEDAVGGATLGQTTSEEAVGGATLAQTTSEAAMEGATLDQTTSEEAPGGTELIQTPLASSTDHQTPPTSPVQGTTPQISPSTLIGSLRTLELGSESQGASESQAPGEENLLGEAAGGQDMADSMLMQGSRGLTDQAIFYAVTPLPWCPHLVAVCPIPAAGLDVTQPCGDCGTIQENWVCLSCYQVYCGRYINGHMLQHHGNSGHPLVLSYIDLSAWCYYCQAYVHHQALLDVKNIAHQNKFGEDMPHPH

[4] = Half life in Balb/c mouse at 50 mg/kg, ip by LC-MS/MS analysis; type: ADME, organism-based; details: in vivo
Method in brief: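 Male BALB/c mice received a single intraperitoneal dose from a 50 mg/mL solution in 5% DMSO, 30% PEG400, 1% Tween80 and 64% saline. Blood was collected at several time points and the compound quantified by triple-quadrupole LC-MS/MS.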

[5] = Stability in mouse plasma assessed as compound remaining measured after 15 mins; type: ADME, cell-free; details: read-out: Stability
[6] = target: T2, Protein deacetylase HDAC6 (Homo sapiens) (UniProt Q9UBN7); assay: Binding affinity to human HDAC6 assessed as residence time by two-step reversible inhibition model
T2 sequence (whole entry): T1 sequence (Q9UBN7 whole entry)

[7] = Stability in mouse plasma measured assessed as compound remaining after 60 mins; type: ADME, cell-free; details: read-out: Stability
[8] = test system: MV4-11; assay: Induction of apoptosis in human MV4-11 cells assessed as late apoptotic cells at 0.50 uM incubated for 15 mins by Annexin-V/FITC staining based FACS analysis (reference value: 4.17%); type: functional; details: dose 0.5 µM, 0.25 h; method in brief: as §1
[9] = test system: MV4-11; assay: Induction of apoptosis in human MV4-11 cells assessed as early apoptotic cells at 0.50 uM incubated for 15 mins by Annexin-V/FITC staining based FACS analysis (reference value: 0.70%); type: functional; details: dose 0.5 µM, 0.25 h; method in brief: as §1
[10] = test system: MV4-11; assay: Induction of apoptosis in human MV4-11 cells assessed as viable cells at 0.50 uM incubated for 15 mins by Annexin-V/FITC staining based FACS analysis (reference value: 35.53%); type: functional; details: MV4-11, 0.25 h, read-out: Activity; method in brief: as §1
[11] = target: Histone deacetylase 5 (Homo sapiens, UniProt Q9UQL6); assay: Inhibition of full length human HDAC5 using FAM-labeled acetylated peptide as substrate by electrophoretic mobility shift assay
Sequence of Histone deacetylase 5 (Q9UQL6 whole entry, canonical isoform): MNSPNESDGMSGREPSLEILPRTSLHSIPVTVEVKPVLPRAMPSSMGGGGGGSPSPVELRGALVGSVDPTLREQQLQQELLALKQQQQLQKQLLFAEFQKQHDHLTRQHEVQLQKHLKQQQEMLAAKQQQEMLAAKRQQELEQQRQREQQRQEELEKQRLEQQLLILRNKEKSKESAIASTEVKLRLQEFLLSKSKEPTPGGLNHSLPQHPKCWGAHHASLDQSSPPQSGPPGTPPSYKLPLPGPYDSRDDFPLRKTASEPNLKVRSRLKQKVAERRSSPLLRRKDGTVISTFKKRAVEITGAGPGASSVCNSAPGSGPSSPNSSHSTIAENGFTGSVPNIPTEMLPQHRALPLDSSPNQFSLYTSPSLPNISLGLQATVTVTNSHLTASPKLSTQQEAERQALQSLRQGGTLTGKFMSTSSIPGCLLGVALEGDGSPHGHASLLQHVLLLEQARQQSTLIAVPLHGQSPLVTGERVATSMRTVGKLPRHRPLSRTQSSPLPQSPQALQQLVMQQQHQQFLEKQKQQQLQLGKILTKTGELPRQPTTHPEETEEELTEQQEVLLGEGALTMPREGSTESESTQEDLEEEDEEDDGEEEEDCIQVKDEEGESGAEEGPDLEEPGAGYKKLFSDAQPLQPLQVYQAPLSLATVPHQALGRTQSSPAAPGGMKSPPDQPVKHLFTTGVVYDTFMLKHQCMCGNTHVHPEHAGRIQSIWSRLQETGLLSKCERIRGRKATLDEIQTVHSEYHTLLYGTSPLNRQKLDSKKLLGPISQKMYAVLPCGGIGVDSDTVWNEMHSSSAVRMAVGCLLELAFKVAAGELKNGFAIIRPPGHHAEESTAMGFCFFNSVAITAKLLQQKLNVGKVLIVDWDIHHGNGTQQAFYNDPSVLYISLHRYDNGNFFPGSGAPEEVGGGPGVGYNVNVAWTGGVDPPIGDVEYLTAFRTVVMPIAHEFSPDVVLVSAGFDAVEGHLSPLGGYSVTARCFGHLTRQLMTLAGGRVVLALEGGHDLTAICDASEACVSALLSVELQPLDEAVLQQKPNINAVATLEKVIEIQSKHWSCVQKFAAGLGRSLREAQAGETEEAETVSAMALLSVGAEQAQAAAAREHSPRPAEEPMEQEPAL
Method in brief: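 Full-length human HDAC isoform enzymatic assay by electrophoretic mobility shift, using a FAM-labelled acetylated peptide substrate. […] Values are the mean of duplicate experiments with 95% confidence intervals.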

| SMILES | Activity [1] | viability at 1 µM [2] | IC50 [3] | t1/2 [4] | remaining at 0.25 h [5] | TIME [6] | remaining at 1 h [7] | Activity [8] | Activity [9] | viability at 0.5 µM [10] | IC50 [11] |
| --- | --- | --- | --- | --- | --- | --- | --- | --- | --- | --- | --- |
| O=C(CCCCCCNC(=O)c1cnc(N(c2ccccc2)c2ccccc2Cl)nc1)NO [CITARINOSTAT] | 13.33% | 68.4% |  |  |  |  |  |  |  |  |  |
| O=C(NO)c1ccc(CN(Cc2cccnc2)S(=O)(=O)c2cc(F)c(F)c(F)c2F)cc1 |  |  | 0.002 µM | 1.7 h | 88.1% | 2.37 h | 68% | 5.46% | 1.24% | 28.4% | 8.65 µM |

Reference: ChEMBL document CHEMBL5042469, “Unique Molecular Interaction with the Histone Deacetylase 6 Catalytic Tunnel: Crystallographic and Biological Characterization of a Model Chemotype” (J Med Chem, 2021)
